{"data": "Measured values gathered from unrelated publications", "read-out": "cell growth or viability", "note": "Protocols differ between the studies behind these lines."}
{"Structure (SMILES)": "COc1ccc(NC(=O)Nc2cccc(-c3cn(Cc4ccc(C)cc4)nn3)c2)cc1", "cell line": "MCF7", "assay": "CCK-8", "conditions": "50 µM, 48 h", "measurement": "viability", "result": "104%"}
{"Structure (SMILES)": "CCc1nc(C(N)=O)c(Nc2ccc(N3CCC(N4CCN(C)CC4)CC3)c(OC)c2)nc1NC1CCOCC1", "cell line": "NOMO-1", "conditions": "72 h", "measurement": "GI50", "result": "2.54 µM"}
{"Structure (SMILES)": "COc1ccc2/c(=N/c3ccccc3NC(=O)[C@@H](N)C(C)(C)C)cc(-c3ccc4c(c3)OCO4)oc2c1", "cell line": "MCF7", "assay": "CCK-8", "conditions": "1 µM", "measurement": "inhibition", "result": "14.2%"}
{"Structure (SMILES)": "O=C(Nc1ccc(Cl)cc1)Nc1ccc(-c2cn(Cc3ccc(Cl)cc3)nn2)cc1", "cell line": "MCF7", "assay": "CCK-8", "conditions": "50 µM, 72 h", "measurement": "viability", "result": "98%"}
{"Structure (SMILES)": "COc1ccc(NC(=O)NCc2cn(Cc3ccccc3C)nn2)cc1", "cell line": "MCF7", "assay": "CCK-8", "conditions": "50 µM, 48 h", "measurement": "viability", "result": "96.3%"}
{"Structure (SMILES)": "CN(C)CCNC(=O)c1ccc(-c2nc3ccc4[nH]ncc4c3c3c2CCCCC3)cc1", "cell line": "NOMO-1", "conditions": "72 h", "measurement": "GI50", "result": "2.27 µM"}
{"Structure (SMILES)": "O=C(Nc1ccc(Cl)cc1)Nc1ccc(-c2cn(Cc3cccc(Cl)c3)nn2)cc1", "cell line": "MCF7", "assay": "CCK-8", "conditions": "50 µM, 72 h", "measurement": "viability", "result": "98.2%"}
{"Structure (SMILES)": "Cc1n[nH]c2ccc3nc(-c4ccc(C(=O)NCCN(C)C)cc4)c4c(c3c12)CCCC4", "cell line": "NOMO-1", "conditions": "72 h", "measurement": "GI50", "result": "1.05 µM"}
{"Structure (SMILES)": "O=C(Nc1ccc(Cl)cc1)Nc1cccc(-c2cn(Cc3ccc(Cl)cc3)nn2)c1", "cell line": "MCF7", "assay": "CCK-8", "conditions": "50 µM, 48 h", "measurement": "viability", "result": "104%"}
{"Structure (SMILES)": "COc1ccc2/c(=N/c3ccccc3NC(=O)[C@@H](N)C(C)(C)C)cc(-c3ccc4c(c3)OCCO4)oc2c1", "cell line": "MCF7", "assay": "CCK-8", "conditions": "1 µM", "measurement": "inhibition", "result": "8.1%"}
{"Structure (SMILES)": "CN(C)CCNC(=O)c1ccc(-c2nc3ccc4[nH]ncc4c3c3c2CCCC3)cc1", "cell line": "NOMO-1", "conditions": "72 h", "measurement": "GI50", "result": "0.568 µM"}
{"Structure (SMILES)": "Nc1nc2ccc(-c3c/c(=N\\c4ccccc4NC(=O)C4CCNC4)c4ccccc4o3)cc2o1 (stereo not drawn)", "cell line": "MCF7", "assay": "CCK-8", "conditions": "1 µM", "measurement": "inhibition", "result": "11.6%"}
{"Structure (SMILES)": "O=C(NCc1cn(Cc2ccc(Br)cc2)nn1)Nc1ccc(Cl)cc1", "cell line": "MCF7", "assay": "CCK-8", "conditions": "50 µM, 72 h", "measurement": "viability", "result": "91.2%"}
{"Structure (SMILES)": "COc1ccc(NC(=O)NCc2cn(Cc3ccc(C)cc3)nn2)cc1", "cell line": "MCF7", "assay": "CCK-8", "conditions": "50 µM, 72 h", "measurement": "viability", "result": "101%"}
{"Structure (SMILES)": "O=C(Nc1ccc(Cl)cc1)Nc1cccc(-c2cn(Cc3cccc(Cl)c3)nn2)c1", "cell line": "MCF7", "assay": "CCK-8", "conditions": "50 µM, 72 h", "measurement": "viability", "result": "70.5%"}
{"Structure (SMILES)": "CNCCC(=O)Nc1ccccc1/N=c1\\cc(-c2ccc3nc(N)oc3c2)oc2ccccc12", "cell line": "MCF7", "assay": "CCK-8", "conditions": "1 µM", "measurement": "inhibition", "result": "31.9%"}
{"Structure (SMILES)": "COc1ccc(NC(=O)Nc2cccc(-c3cn(Cc4ccc(Br)cc4)nn3)c2)cc1", "cell line": "MCF7", "assay": "CCK-8", "conditions": "50 µM, 72 h", "measurement": "viability", "result": "98.4%"}
{"Structure (SMILES)": "O=C(C[C@@H](C(F)F)n1ccc(F)n1)N1CCC(O)(Cn2cnc3c(cnn3-c3ccc(F)cc3)c2=O)CC1", "cell line": "CAPAN-1", "assay": "SRB", "conditions": "27.43 nM, 5 days", "measurement": "viability", "result": "66.3%"}
{"Structure (SMILES)": "Cc1n[nH]c2ccc3nc(-c4ccc(C(=O)NCCN(C)C)cc4F)c4c(c3c12)CCCC4", "cell line": "NOMO-1", "conditions": "72 h", "measurement": "GI50", "result": "0.292 µM"}
{"Structure (SMILES)": "Nc1ccccc1/N=c1\\cc(-c2ccc3c(c2)OCO3)oc2ccccc12", "cell line": "MCF7", "assay": "CCK-8", "conditions": "1 µM", "measurement": "inhibition", "result": "7.65%"}
{"Structure (SMILES)": "Cc1ccccc1Cn1cc(-c2cccc(NC(=O)Nc3ccc(F)cc3)c2)nn1", "cell line": "MCF7", "assay": "CCK-8", "conditions": "50 µM, 72 h", "measurement": "viability", "result": "58.8%"}
{"Structure (SMILES)": "NC(=O)C1CCCN1C(=O)Nc1ccccc1/N=c1\\cc(-c2ccc3c(c2)OCCO3)oc2cc(F)ccc12 (stereo not drawn)", "cell line": "MCF7", "assay": "CCK-8", "conditions": "1 µM", "measurement": "inhibition", "result": "7.19%"}
{"Structure (SMILES)": "COc1ccc(NC(=O)Nc2cccc(-c3cn(Cc4ccccc4C)nn3)c2)cc1", "cell line": "MCF7", "assay": "CCK-8", "conditions": "50 µM, 72 h", "measurement": "viability", "result": "72.3%"}
{"Structure (SMILES)": "NCCC(=O)Nc1ccccc1/N=c1\\cc(-c2ccc3c(c2)OCO3)oc2ccccc12", "cell line": "MCF7", "assay": "CCK-8", "conditions": "1 µM", "measurement": "inhibition", "result": "-5.6%"}
{"Structure (SMILES)": "O=C(Nc1ccc(-c2cn(Cc3ccc(Br)cc3)nn2)cc1)Nc1ccccc1Br", "cell line": "MCF7", "assay": "CCK-8", "conditions": "50 µM, 72 h", "measurement": "viability", "result": "103%"}
{"Structure (SMILES)": "O=C(Nc1ccc(Cl)cc1)Nc1cccc(-c2cn(Cc3cccc(Br)c3)nn2)c1", "cell line": "MCF7", "assay": "CCK-8", "conditions": "50 µM, 48 h", "measurement": "viability", "result": "85.3%"}
{"Structure (SMILES)": "O=C(Nc1ccccc1/N=c1\\cc(-c2ccc3c(c2)OCO3)oc2ccccc12)N1CCOCC1", "cell line": "MCF7", "assay": "CCK-8", "conditions": "1 µM", "measurement": "inhibition", "result": "12.9%"}
